Laboratory results reported in article PMC3169095 (Biochemistry, 2011).

How the values were obtained:
Assay type in all cases: cell-based
Piezo1 [1] = target: T1, Piezo1 (Mus musculus, UniProt E2JF22); assay: Outside-out patch recording of pressure-evoked Piezo1 currents
TREK-1 = assay: Outside-out patch recording of mechanosensitive TREK-1 currents; conditions: extracellular peptide; outside-out patches of cells transfected with TREK-1
In short: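 HEK293 cells transfected with TREK-1 plasmid (250 ng, FuGENE) were recorded 24-48 h later in outside-out patches at room temperature. Extracellular (mM): 145 NaCl, 5 KCl, 3 MgCl2, 10 HEPES, 0.1 CaCl2, pH 7.3. Internal: 133 KCl, 10 HEPES, 5 EGTA, 3 MgCl2. Pressure pulses came from a high-speed pressure clamp. D and L peptide forms were perfused. Sampling was 10 kHz, filtered at 2 kHz.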

Piezo1 [2] = target: T1, Piezo1; conditions: 3.0 μM; Piezo1 in HEK293 cells; n=3 S.D.; SD

T1 sequence (E2JF22 whole entry): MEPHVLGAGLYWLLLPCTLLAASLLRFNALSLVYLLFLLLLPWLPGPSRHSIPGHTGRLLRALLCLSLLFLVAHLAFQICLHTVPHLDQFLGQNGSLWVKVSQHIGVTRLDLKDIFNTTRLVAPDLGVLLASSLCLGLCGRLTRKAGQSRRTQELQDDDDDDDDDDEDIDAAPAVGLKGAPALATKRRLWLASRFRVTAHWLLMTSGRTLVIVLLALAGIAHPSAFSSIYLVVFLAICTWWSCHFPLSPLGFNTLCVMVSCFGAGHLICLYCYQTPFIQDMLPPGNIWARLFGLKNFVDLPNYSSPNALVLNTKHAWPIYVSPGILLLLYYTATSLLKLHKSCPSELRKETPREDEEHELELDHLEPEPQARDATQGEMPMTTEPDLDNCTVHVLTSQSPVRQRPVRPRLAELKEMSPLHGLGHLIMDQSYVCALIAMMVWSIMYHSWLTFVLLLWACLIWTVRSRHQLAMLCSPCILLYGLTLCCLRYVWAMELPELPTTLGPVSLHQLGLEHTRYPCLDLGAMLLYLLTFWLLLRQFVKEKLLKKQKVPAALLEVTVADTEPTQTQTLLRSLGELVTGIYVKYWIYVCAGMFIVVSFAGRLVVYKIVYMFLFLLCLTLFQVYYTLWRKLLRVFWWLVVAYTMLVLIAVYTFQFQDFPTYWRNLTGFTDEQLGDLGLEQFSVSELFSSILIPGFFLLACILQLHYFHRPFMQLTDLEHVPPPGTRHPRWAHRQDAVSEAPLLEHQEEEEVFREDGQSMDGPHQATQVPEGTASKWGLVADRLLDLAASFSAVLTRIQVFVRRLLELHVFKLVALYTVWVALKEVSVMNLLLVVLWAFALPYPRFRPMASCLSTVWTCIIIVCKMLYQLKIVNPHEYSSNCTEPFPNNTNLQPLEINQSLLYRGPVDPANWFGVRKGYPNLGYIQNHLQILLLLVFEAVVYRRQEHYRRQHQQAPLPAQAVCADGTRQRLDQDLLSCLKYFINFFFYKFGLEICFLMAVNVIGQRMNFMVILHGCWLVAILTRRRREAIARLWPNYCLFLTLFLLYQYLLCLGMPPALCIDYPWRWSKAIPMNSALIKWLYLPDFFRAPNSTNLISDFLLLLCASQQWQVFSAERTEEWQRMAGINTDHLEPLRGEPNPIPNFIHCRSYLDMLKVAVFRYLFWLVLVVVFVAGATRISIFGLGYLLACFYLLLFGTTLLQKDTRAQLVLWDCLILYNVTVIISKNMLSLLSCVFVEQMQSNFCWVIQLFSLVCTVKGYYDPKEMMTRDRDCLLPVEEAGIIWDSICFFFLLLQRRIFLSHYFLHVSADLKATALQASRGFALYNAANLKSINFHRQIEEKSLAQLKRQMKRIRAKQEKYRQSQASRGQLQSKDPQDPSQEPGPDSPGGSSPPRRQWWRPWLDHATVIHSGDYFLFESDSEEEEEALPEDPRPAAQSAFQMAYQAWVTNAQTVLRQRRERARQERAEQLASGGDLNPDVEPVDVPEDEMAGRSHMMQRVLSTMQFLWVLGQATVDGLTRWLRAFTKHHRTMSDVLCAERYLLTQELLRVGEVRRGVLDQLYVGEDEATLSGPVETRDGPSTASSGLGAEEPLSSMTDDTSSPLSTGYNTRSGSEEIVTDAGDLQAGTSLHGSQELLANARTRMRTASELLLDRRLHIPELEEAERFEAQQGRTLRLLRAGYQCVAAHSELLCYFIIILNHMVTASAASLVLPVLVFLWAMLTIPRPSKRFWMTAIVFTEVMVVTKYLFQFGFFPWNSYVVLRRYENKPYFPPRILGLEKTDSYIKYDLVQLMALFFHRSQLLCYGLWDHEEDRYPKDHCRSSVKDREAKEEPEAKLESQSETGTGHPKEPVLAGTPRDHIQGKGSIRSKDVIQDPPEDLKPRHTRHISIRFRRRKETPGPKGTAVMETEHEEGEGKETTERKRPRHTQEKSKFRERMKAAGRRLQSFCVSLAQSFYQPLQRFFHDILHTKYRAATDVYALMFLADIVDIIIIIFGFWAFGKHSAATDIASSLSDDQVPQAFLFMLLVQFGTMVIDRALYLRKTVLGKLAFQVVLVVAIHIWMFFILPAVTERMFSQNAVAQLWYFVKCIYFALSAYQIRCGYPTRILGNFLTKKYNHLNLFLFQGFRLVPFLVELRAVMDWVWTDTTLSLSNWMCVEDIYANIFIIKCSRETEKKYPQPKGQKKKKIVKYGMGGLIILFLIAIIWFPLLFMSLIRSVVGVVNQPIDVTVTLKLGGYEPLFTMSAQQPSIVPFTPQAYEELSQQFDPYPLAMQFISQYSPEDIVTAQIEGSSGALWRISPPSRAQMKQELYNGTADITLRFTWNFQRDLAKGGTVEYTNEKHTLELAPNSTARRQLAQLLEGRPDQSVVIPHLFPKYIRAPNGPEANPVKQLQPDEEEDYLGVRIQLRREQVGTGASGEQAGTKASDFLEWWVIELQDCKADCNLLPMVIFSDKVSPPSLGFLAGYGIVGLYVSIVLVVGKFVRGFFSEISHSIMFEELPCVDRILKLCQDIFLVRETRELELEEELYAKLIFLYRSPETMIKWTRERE

[H]/N=C(/N)N[C@H]1[C@H](O)[C@@H](O)[C@H](O[C@@H]2O[C@@H](C)[C@](O)(C=O)[C@H]2O[C@@H]2O[C@@H](CO)[C@H](O)[C@@H](O)[C@@H]2NC)[C@@H](N/C(N)=N\[H])[C@@H]1O [streptomycin]
mode of inhibition of Piezo1 (Piezo1 [1]; 1 mM applied for 90 seconds to resting outside-out patches, Figure S2 B): open channel blocker

D-GsMTx4
inhibition of peak currents (Piezo1 [1]; outside-out patches, 2.5 μM, n=5, Figure 1C, normalized data): 29 ± 9%
inhibition of TREK-1 mechanosensitive currents (TREK-1): no inhibition
inhibition of whole cell mechanosensitive currents (Piezo1 [2]): 70±6%
